How the values were obtained:
SNB-19 = assay: Growth inhibition of human SNB19 cells by sulforhodamine B assay; type: functional
SK-MEL-5 = assay: Growth inhibition of human SK-MEL-5 cells by sulforhodamine B assay; type: functional
SR = assay: Growth inhibition of human SR cells by sulforhodamine B assay; type: functional
ACHN = assay: Growth inhibition of human ACHN cells by sulforhodamine B assay; type: functional
[1] = Cytotoxicity against human SJ-GBM2 cells after 72 hrs by XTT assay; type: functional, cell-based
How it was run: (§1)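 Cells grown at 37 °C, 5% CO2; HFF in DMEM with 10% FBS, PrEC in prostate epithelial growth medium. Adherent lines seeded overnight, suspension lines same day; compounds diluted from DMSO stocks into media at various final concentrations, 72 h exposure. XTT reagent added 4 h, absorbance 490 nm (reference 690 nm). Growth as % of vehicle; IC50 from sigmoidal dose-response fit; mean ± SEM, three independent experiments.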

Mus musculus [2] = assay: Toxicity in NOD/SCID mouse assessed as leukopenia at 5 to 50 mg/kg, […] for 5 days; type: organism-based; design: dose 5-50 mg/kg; conditions: in vivo, po, 120 h
Mus musculus [3] = assay: Toxicity in NOD/SCID mouse assessed as total protein level at 5 to 50 mg/kg, […] for 5 days; type: organism-based; design: dose 5-50 mg/kg; conditions: in vivo, po, 120 h
OVCAR-3 = assay: Growth inhibition of human OVCAR-3 cells by sulforhodamine B assay; type: functional
RXF 393 = assay: Growth inhibition of human RXF393 cells by sulforhodamine B assay; type: functional
NCI-H460 = assay: Growth inhibition of human NCI-H460 cells by sulforhodamine B assay; type: functional
Malme-3M = assay: Growth inhibition of human MALME-3M cells by sulforhodamine B assay; type: functional
PrEC = assay: Cytotoxicity against human PrEC cells after 72 hrs by XTT assay; type: cell-based; how it was run: as §1
MDA-MB-231 = assay: Growth inhibition of human MDA-MB-231 cells by sulforhodamine B assay; type: functional
SK-MEL-28 = assay: Cytotoxicity against human SK-MEL-28 cells after 72 hrs by XTT assay; type: functional, cell-based; conditions: SK-MEL-28, 72 h; how it was run: as §1
CCRF-CEM = assay: Growth inhibition of human CCRF-CEM cells by sulforhodamine B assay; type: functional
MDA-MB-468 = assay: Growth inhibition of human MDA-MB-468 cells by sulforhodamine B assay; type: functional
PC-3 = assay: Cytotoxicity against human PC3 cells after 72 hrs by XTT assay; type: functional, cell-based; conditions: PC-3, 72 h; how it was run: as §1
UACC-62 = assay: Growth inhibition of human UACC62 cells by sulforhodamine B assay; type: functional
[4] = read-out: Log10GI50 (converted)
[5] = read-out: Log10LC50 (converted)

With `CC(/C=C/[C@@H]1C[C@]2(CO2)CC(C)(C)O1)=C\C[C@H]1CC[C@@H](NC(=O)/C=C\[C@H](C)OC(=O)C(C)C)CC1` the GI50 (SNB-19; [4]) was 2000 nM, the CC50 (SNB-19; [5]) was > 100000 nM and the TGI (SNB-19; read-out: Log10TGI (converted)) was > 100000 nM. For the same molecule, the GI50 (SK-MEL-5; [4]) was 316 nM, the CC50 (SK-MEL-5; [5]) was 10200 nM and the TGI (SK-MEL-5; read-out: Log10TGI (converted)) was 1950 nM. The GI50 (SR; [4]) was 58.9 nM, the CC50 (SR; [5]) was > 100000 nM and the TGI (SR; read-out: Log10TGI (converted)) was 447 nM. For the same molecule, the GI50 (ACHN; [4]) was 537 nM, the CC50 (ACHN; [5]) was > 100000 nM and the TGI (ACHN; read-out: Log10TGI (converted)) was 75900 nM. The IC50 [1] was 900 nM, the Activity (Mus musculus [2]) was “Non-toxic” and the Activity (Mus musculus [3]) was “Non-toxic”. For the same molecule, the GI50 (OVCAR-3; [4]) was 229 nM, the CC50 (OVCAR-3; [5]) was > 100000 nM and the TGI (OVCAR-3; read-out: Log10TGI (converted)) was 3470 nM. For the same molecule, the GI50 (RXF 393; [4]) was 229 nM, the CC50 (RXF 393; [5]) was > 100000 nM and the TGI (RXF 393; read-out: Log10TGI (converted)) was 1820 nM. For the same molecule, the GI50 (NCI-H460; [4]) was 501 nM, the CC50 (NCI-H460; [5]) was > 100000 nM and the TGI (NCI-H460; read-out: Log10TGI (converted)) was > 100000 nM. For the same molecule, the GI50 (Malme-3M; [4]) was 1380 nM, the CC50 (Malme-3M; [5]) was > 100000 nM and the TGI (Malme-3M; read-out: Log10TGI (converted)) was 61700 nM. The IC50 (PrEC) was 7010 nM, the GI50 (MDA-MB-231; [4]) was 955 nM and the CC50 (MDA-MB-231; [5]) was > 100000 nM. For the same molecule, the TGI (MDA-MB-231; read-out: Log10TGI (converted)) was > 100000 nM, the IC50 (SK-MEL-28) was 550 nM and the GI50 (CCRF-CEM; [4]) was 47.9 nM. For the same molecule, the CC50 (CCRF-CEM; [5]) was > 100000 nM, the TGI (CCRF-CEM; read-out: Log10TGI (converted)) was > 100000 nM and the GI50 (MDA-MB-468; [4]) was 741 nM. The CC50 (MDA-MB-468; [5]) was > 100000 nM, the TGI (MDA-MB-468; read-out: Log10TGI (converted)) was 39800 nM and the IC50 (PC-3) was 2200 nM. The GI50 (UACC-62; [4]) was 513 nM, the CC50 (UACC-62; [5]) was 46800 nM and the TGI (UACC-62; read-out: Log10TGI (converted)) was 4680 nM.

— ChEMBL document CHEMBL1154676, “Synthetic mRNA splicing modulator compounds with in vivo antitumor activity” (J Med Chem, 2009)
